# Bioassay records as filed in PubChem.
# Shown are actives, neighbours in structure and some others; about 2.1% of the full set was active somewhere.
# VIM-2 inh – blocks Pseudomonas aeruginosa VIM-2 metallo-beta-lactamase. purified VIM-2, nitrocefin hydrolysis, epi-absorbance fluorescence. inhibition, % at 5.6 µM. hit rate 0.89% among 290,000. AID 1527;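 active means inhibition above the mean of all tested compounds plus 3 SD, cutoff set per screening run, cut at about 7.5% in these data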;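 further: red hydrolysis product quenches plate fluorescence so inhibitors raise well fluorescence; 0% = enzyme with DMSO and 100% = DMSO without enzyme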
# FID counter – counter-screen for HCV NS3 helicase inhibitors: DNA intercalator displacement; DNA fluorescent intercalator displacement, fluorescence; inhibition, % at 7.9 µM; hit rate 0.17% among 290,000; in the data active means inhibition above about 37%;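 further: 0% = vehicle and 100% = reference compound; higher means more ethidium bromide displaced from hairpin DNA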
# NS3 helicase inh – inhibitors of Hepatitis C virus NS3 helicase. NS3 helicase DNA unwinding, Cy5 molecular beacon fluorescence. inhibition, % at 10.9 µM. hit rate 0.56% among 290,000. AID 1800;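 active means inhibition above the mean of all tested compounds plus 3 SD, set per campaign, cut at about 35% in these data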;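 further: 0% = DMSO wells and 100% = thioflavine S control wells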
#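 Test system: hepatitis C virus NS3 helicase domain fragment enzyme. Also added: annealed dual-labelled DNA beacon duplex, ATP-started. Timing: 60 min unwinding reaction at 25 °C after ATP addition. Technique: Cy5 fluorescence. Measure: % inhibition of unwinding.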
# IMP-1 inh-1 – inhibitors of Pseudomonas aeruginosa IMP-1 metallo-beta-lactamase. inhibition, % at 5.6 µM. hit rate 0.45% among 290,000. purified IMP-1, nitrocefin hydrolysis, epi-absorbance fluorescence. AID 1556;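 active means inhibition above the mean plus 3 SD of all compounds in the same screening run, cut at about 4.5% in these data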;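 further: 0% = IMP-1 with DMSO and 100% = DMSO wells lacking enzyme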
#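 System – purified recombinant IMP-1 beta-lactamase · Input – IMP-1 dispensed at 0.2 nM · Timing – 15 min preincubation plus 25 min reaction at 25 °C · Signal – Epi-absorbance fluorescence, 480 nm excitation, 530 nm emission · Measure – percent IMP-1 inhibition derived from blank-referenced optical density · Controls – Enzyme-plus-DMSO low control, enzyme-free DMSO high control · Replication – singlicate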
# UBC9 SUMO inh – SUMOylation inhibition; HTRF SUMOylation assay, SAE1/SAE2 + UBC9, in vitro; AID 2006; inhibition, % at 35 µM; hit rate 0.36% among 290,000; in the data active means inhibition above about 50%, passing the limit was not always enough
# Target sequence (P63279 whole entry, looked up): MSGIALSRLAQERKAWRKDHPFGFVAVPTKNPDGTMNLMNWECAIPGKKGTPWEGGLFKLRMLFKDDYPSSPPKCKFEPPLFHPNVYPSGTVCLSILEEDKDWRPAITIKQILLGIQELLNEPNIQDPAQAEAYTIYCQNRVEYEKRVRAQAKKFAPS
# IMP-1 inh-2 – IMP-1 inhibition, counter-screen for VIM-2 inhibitors; shares compounds with VIM-2 inh; purified IMP-1, nitrocefin hydrolysis, epi-absorbance fluorescence; inhibition, % at 5.6 µM; 1,300 tested, under 10 active; call rule not given here;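 further: 0% = enzyme with vehicle and 100% = vehicle without enzyme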
# VIM-2 FRET inh – counter-screen for VIM-2 inhibitors: epi-absorbance artifacts via FRET. shares compounds with VIM-2 inh. purified VIM-2, CCF2 FRET substrate hydrolysis. inhibition, % at 5.6 µM. hit rate 23% among 1,300;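 active means inhibition above the mean of all tested compounds plus 3 SD, cut at about 19% in these data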;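 further: 0% = VIM-2 plus DMSO and 100% = no enzyme wells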
# TEM-1 inh – blocks E. coli TEM-1 beta-lactamase in VIM-2 selectivity screen; inhibition, % at 5.6 µM; Purified TEM-1, nitrocefin hydrolysis, epi-absorbance fluorescence; shares compounds with VIM-2 inh; AID 1866; hit rate 3% among 1,300;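 active means inhibition above that campaign's mean inhibition plus 3 SD, cut at about 0.46% in these data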;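 further: 0% = TEM-1 with DMSO and 100% = TEM-1 with 100 µM potassium clavulanate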
# Target sequence (P62593 whole entry, looked up): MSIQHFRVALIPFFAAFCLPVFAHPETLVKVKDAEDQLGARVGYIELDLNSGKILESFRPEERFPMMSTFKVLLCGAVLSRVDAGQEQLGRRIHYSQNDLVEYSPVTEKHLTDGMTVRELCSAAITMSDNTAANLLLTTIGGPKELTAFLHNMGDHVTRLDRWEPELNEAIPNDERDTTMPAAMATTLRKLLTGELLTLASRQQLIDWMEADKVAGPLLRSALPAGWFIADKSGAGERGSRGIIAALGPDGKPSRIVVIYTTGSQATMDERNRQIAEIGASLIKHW
# VIM-2 inh conf – confirmation of P. aeruginosa VIM-2 metallo-beta-lactamase inhibitors. shares compounds with VIM-2 inh. purified VIM-2, nitrocefin hydrolysis, epi-absorbance. inhibition, % at 5.6 µM. hit rate 96% among 1,300. AID 2187;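 active means inhibition of the VIM-2 beta-lactamase enzyme above about 11% from the earlier first-round screen, limit read from the data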;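 further: 0% = VIM-2 with DMSO and 100% = buffer wells without enzyme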
# * marks the source's active call; other numbers are inactive results; nt = not tested or not shown.
SMILES,VIM-2 inh,FID counter,NS3 helicase inh,IMP-1 inh-1,UBC9 SUMO inh,IMP-1 inh-2,VIM-2 FRET inh,TEM-1 inh,VIM-2 inh conf
CCN(CC)CCCCNc1ncc2cc(-c3cc(OC)cc(OC)c3)c(NC(=O)NC(C)(C)C)nc2n1,17*,20,-92,-3,-3,-4,5,-7,25*
CCc1cc(=O)oc2c(C)c(OCC(=O)N3CCC[C@@H]3C(=O)O)ccc12,23*,-7,12,-2,18,-3,39*,-7,29*
CCc1cc(=O)oc2cc(OCC(=O)NCCCn3ccnc3)c(Cl)cc12,24*,-7,8,-1,2,-3,-7,-5,35*
CCOC(=O)Cn1cc(Cl)cc(C(=O)Nc2ccccc2)c1=O,1,-13,3,-1,4,nt,nt,nt,nt
CCCCC1CCC(C(=O)OC(C)C(=O)Nc2ccc(NC(C)=O)cc2)CC1 (stereo not given),-2,-29,2,-2,-11,nt,nt,nt,nt
COc1ccccc1C(=O)COC(=O)/C=C/c1ccccc1,13*,-21,2,-2,3,-4,29*,-2,18*
Cn1c(=O)[nH]c(=O)c2c1nc(NCCCn1ccnc1)n2CCOc1ccccc1,21*,2,-8,0,15,-3,-5,-5,33*
O=C1C2C3C=CC(C3)C2C(=O)N1c1ccncc1 (stereo not given),0,3,8,-2,26,nt,nt,nt,nt
Cn1nc(-c2ccc(NCCO)c([N+](=O)[O-])c2)c2ccccc2c1=O,16*,0,2,-3,-13,-4,3,-8,45*
COc1ccc(Nc2c3c(nc4ccccc24)CCCC3)cc1OC,16*,0,-9,-3,-1,-3,-1,-7,30*
O=C(NC(=S)Nc1ccccc1N1CCCC1)c1cccc(F)c1,13*,-7,1,-2,4,-4,19*,-9,6
N#Cc1c(N)nc2c(c1N)CC(CCl)O2 (stereo not given),-2,-1,-5,-1,11,nt,nt,nt,nt
CCOC(=O)N1CCN(S(=O)(=O)c2ccc(C(=O)Nc3sc4c(c3C(=O)OC)CCN(C)C4)cc2)CC1,77*,29,-47,-1,6,-2,4,-8,82*
C/C(CC(=O)Nc1ccc(F)cc1F)=N\NC(=O)C(=O)N1CCCCC1,-5,-9,7,-1,1,nt,nt,nt,nt
O=C(CNCc1ccccn1)N1CCc2ccccc2C1,30*,-1,-9,-1,23,-3,-9,-5,50*
CCCCCNC(=O)c1c[nH]c2ccc(S(=O)(=O)N3CCC4(CC3)OCCO4)cc2c1=O,-3,6,1,-2,12,nt,nt,nt,nt
COc1nnc(-c2ccc(C)c(S(=O)(=O)NC(C)C)c2)c2ccccc12,0,-33,1,-4,4,nt,nt,nt,nt
Cc1ccc(N(CC(=O)NCC2CCCO2)C(=O)CCC(=O)Nc2nccs2)cc1 (stereo not given),-4,-37,-12,-3,15,nt,nt,nt,nt
CCCC(c1nnnn1CCc1ccccc1)N1CCC(C(N)=O)CC1 (stereo not given),-3,-10,6,-4,12,nt,nt,nt,nt
O=C(O)c1ccccc1Nc1ccc([N+](=O)[O-])c2nonc12,22*,1,5,-6,-7,-5,51*,-14,27*
CCOC(=O)Cc1cc(=O)n2[nH]c(-c3ccc(Cl)cc3)cc2n1,-4,-10,10,-4,4,nt,nt,nt,nt
COC(=O)c1oc2nc(C)cc(C)c2c1N,15*,-6,9,4,27,-3,0,-6,14*
Cc1cc(C)n(-c2nc(SCC(=O)O)c3c4c(sc3n2)COC(C)(C)C4)n1,15*,-40,2,-4,14,-5,39*,-7,23*
O=C(CSc1nnc(NC(=O)c2ccccc2F)s1)NCc1ccc(F)cc1,38*,-12,-1,-1,11,-3,61*,-6,44*
Cc1ccc(CN2CCNC(=O)C2CC(=O)N2CCN(c3ncccn3)CC2)o1 (stereo not given),-3,-8,12,-2,-3,nt,nt,nt,nt
SMILES,VIM-2 inh,FID counter,NS3 helicase inh,IMP-1 inh-1,UBC9 SUMO inh,IMP-1 inh-2,VIM-2 FRET inh,TEM-1 inh,VIM-2 inh conf
CCCCn1c(-c2nn(C)cc2Cl)n[nH]c1=S,39*,-12,-1,-2,12,-2,66*,-8,48*
COC(=O)Nc1sc2c(c1C(=O)NCc1ccco1)CCCC2,-2,-5,2,-2,-6,nt,nt,nt,nt
COc1cc(/C=N/N(C)C2=NS(=O)(=O)c3ccccc32)cc(OC)c1OC,32*,-15,-17,-2,9,-3,-2,-11,35*
COC(=O)[C@@H](Cc1c[nH]c2ccccc12)NC(=O)CNC(=O)c1ccccc1OC,-2,-20,-2,-2,11,nt,nt,nt,nt
COc1ccc2c(c1)oc(=O)c1ccccc12,8.3*,-6,9,0,16,-3,0,-6,15*
Cc1cc(=O)oc2c3c(cc(OCC(=O)N[C@@H](Cc4ccccc4)C(=O)O)c12)OC(C)(C)CC3,22*,-15,4,-1,35,-3,40*,-5,25*
CC1CCCCC1N(C)C1CCN(C(=O)CNC(=O)/C=C/c2cccc(Cl)c2)CC1 (stereo not given),0,17,7,0,4,nt,nt,nt,nt
O=C(COc1ccccc1Cl)NC(=S)Nc1ccccc1N1CCCC1,18*,-17,-9,-1,26,-2,20*,-6,5
COc1ccc(CCN(C)Cc2ccc(C(=O)Nc3ccccc3)cc2)cc1OC,0,16,-6,-2,-4,nt,nt,nt,nt
COC1=C(Nc2ccc(C)cc2)C(=O)c2ccccc2C1=O,7,5,0,-2,23,nt,nt,nt,nt
CCOC(=O)C(=CNc1ccc(NC2=NCC(C)S2)cc1)C(=O)OCC (stereo not given),28*,-3,-17,-2,8,-2,-7,-6,44*
CCc1cc(=O)oc2cc(OCC(=O)NCCCN3CCCC3=O)c(Cl)cc12,0,-37,-1,-2,5,nt,nt,nt,nt
O=[N+]([O-])c1ccc(/C=C/C2=NN(c3ccccc3)C(c3ccco3)C2)cc1 (stereo not given),2,2,7,1,19,nt,nt,nt,nt
O=C1C2CC=C(Cl)CC2C(=O)N1CCc1c[nH]c2ccccc12 (stereo not given),0,-8,-1,-1,-9,nt,nt,nt,nt
